Source: ChEMBL document CHEMBL1129272, “Identification of the first retinoid X, receptor homodimer antagonist” (J Med Chem, 1996)

Experiments:
[1] = target: T1, Retinoic acid receptor gamma (Homo sapiens, UniProt P13631); assay: Inhibition of [3H]ATRA binding to Retinoic acid receptor RAR gamma
T1 sequence (P13631 whole entry): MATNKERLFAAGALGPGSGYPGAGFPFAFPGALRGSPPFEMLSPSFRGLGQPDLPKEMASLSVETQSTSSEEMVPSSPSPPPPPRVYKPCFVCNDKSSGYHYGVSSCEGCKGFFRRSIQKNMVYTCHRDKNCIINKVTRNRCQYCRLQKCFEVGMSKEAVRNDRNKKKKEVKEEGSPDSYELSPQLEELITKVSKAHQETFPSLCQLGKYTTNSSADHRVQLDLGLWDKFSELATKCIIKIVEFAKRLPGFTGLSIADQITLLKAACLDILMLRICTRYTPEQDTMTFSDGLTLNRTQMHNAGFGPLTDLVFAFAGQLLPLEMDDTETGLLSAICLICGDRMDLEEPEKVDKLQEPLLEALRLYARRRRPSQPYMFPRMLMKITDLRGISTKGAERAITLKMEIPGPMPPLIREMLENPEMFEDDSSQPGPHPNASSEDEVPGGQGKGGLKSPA
Method in brief: (§1)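 Receptors expressed recombinantly in a baculovirus system. Binding was measured by competition against 5 nM [3H]-all-trans-RA. Ki was calculated by the Cheng–Prusoff method.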

[2] = target: T2, Retinoic acid receptor beta (Homo sapiens, UniProt P10826); assay: Inhibition of [3H]ATRA binding to Retinoic acid receptor RAR beta; method in brief: as §1
T2 sequence (P10826 whole entry): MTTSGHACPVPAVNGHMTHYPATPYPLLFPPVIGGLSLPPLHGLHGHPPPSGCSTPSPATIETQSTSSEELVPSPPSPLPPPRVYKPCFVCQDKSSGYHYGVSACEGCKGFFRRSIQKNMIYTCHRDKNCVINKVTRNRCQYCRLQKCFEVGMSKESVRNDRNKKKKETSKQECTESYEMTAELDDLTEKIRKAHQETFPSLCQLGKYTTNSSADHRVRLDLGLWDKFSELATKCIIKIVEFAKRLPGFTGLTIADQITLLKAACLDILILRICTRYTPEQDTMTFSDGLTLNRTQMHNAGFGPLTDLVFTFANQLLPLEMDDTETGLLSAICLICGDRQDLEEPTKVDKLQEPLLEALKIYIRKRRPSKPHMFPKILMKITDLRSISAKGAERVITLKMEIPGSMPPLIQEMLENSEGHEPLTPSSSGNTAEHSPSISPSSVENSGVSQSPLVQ

[3] = target: T3, Retinoic acid receptor alpha (Homo sapiens, UniProt P10276); assay: Inhibition of [3H]ATRA binding to Retinoic acid receptor RAR alpha; method in brief: as §1
T3 sequence (P10276 whole entry): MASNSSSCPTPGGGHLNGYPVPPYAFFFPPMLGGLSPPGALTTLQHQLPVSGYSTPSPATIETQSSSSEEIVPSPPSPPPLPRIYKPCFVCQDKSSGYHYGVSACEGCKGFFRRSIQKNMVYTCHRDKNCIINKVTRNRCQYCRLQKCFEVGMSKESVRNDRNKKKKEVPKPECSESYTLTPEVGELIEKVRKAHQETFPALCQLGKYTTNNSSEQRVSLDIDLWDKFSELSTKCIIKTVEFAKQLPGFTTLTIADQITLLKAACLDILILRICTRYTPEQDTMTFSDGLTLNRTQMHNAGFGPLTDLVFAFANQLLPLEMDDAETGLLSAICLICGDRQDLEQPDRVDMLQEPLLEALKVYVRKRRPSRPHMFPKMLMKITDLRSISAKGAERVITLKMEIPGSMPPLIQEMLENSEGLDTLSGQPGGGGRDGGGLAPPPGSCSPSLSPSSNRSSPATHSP

[4] = target: T4, Retinoic acid receptor RXR-beta (Homo sapiens, UniProt P28702); assay: Inhibition of [3H]-Targretin binding to Retinoid X receptor RXR beta
T4 sequence (P28702 whole entry): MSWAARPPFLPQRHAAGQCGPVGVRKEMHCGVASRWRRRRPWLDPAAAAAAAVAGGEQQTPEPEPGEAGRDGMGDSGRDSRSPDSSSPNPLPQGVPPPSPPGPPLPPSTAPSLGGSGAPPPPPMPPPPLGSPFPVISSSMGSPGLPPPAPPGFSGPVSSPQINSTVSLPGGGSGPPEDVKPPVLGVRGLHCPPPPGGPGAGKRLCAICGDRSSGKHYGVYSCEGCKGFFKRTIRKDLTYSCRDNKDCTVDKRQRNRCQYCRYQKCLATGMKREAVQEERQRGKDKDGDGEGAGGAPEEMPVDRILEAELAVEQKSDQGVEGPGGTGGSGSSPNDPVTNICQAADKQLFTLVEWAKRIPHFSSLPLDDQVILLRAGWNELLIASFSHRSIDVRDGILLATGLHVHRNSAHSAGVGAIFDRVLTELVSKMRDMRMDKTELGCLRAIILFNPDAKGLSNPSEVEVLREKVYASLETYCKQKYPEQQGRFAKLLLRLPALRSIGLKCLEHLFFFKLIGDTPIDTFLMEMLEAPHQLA
Method in brief: (§2)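 Recombinant receptors were expressed in a baculovirus system. Test ligands competed with [3H]Targretin (LGD1069) for binding. Ki values were derived by the Cheng–Prusoff method.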

[5] = target: T1, Retinoic acid receptor gamma; assay: Transcriptional activation of Retinoic acid receptor RAR gamma
Method in brief: (§3)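 CV-1 cells were transiently cotransfected with the receptor expression vector, a ΔMTV-TREp-Luc reporter and an RSV-β-Gal internal control, then incubated with compound (log dilutions, 1 x 10^-12 to 1 x 10^-5 M). Luciferase was normalized by β-galactosidase. Response is % of the all-trans-RA maximum, giving EC50. Three experiments, triplicates at each concentration.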

[6] = target: T2, Retinoic acid receptor beta; assay: Transcriptional activation of Retinoic acid receptor RAR beta; method in brief: as §3
[7] = target: T5, Retinoic acid receptor RXR-alpha (Homo sapiens, UniProt P19793); assay: Inhibition of [3H]targretin binding to Retinoid X receptor RXR alpha
T5 sequence (P19793 whole entry): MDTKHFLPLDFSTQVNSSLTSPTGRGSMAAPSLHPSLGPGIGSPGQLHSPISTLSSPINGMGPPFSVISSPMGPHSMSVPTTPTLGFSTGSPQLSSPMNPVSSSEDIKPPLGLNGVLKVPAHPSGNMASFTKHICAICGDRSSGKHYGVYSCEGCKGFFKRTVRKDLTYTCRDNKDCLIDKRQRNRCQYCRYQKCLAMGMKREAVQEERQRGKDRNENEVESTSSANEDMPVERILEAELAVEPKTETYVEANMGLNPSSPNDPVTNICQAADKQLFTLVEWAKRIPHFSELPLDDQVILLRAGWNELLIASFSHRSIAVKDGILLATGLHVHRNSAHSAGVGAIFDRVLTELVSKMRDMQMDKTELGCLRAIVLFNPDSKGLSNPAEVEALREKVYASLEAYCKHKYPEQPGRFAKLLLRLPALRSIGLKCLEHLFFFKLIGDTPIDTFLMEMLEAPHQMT

[8] = target: T6, Retinoic acid receptor RXR-gamma (Homo sapiens, UniProt P48443); assay: Transcriptional activation of Retinoid X receptor RXR gamma
T6 sequence (P48443 whole entry): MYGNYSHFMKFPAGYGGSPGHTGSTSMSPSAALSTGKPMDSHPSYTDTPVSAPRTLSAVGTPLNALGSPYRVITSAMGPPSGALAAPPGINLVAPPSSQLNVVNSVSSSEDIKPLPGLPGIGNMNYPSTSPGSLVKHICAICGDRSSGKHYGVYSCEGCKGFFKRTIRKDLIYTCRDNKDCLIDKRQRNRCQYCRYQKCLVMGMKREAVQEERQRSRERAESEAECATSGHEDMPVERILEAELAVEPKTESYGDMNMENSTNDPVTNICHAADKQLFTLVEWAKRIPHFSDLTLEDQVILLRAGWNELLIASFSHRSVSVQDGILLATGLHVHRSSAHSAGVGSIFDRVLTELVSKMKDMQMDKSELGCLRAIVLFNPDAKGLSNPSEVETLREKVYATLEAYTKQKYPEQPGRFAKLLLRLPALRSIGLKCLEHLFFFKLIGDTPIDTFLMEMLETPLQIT
Method in brief: (§4)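 In transiently cotransfected CV-1 cells, the receptor vector was paired with a reporter (RXRβ: CPRE-tk-Luc; RXRγ: CRBPII-tk-Luc) plus an RSV-β-Gal internal control. Compound was tested at 1 x 10^-12 to 1 x 10^-5 M in log dilutions. Luciferase was corrected by β-galactosidase and expressed as % of the 9-cis-RA maximum to give EC50. Three experiments, triplicate points.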

[9] = target: T6, Retinoic acid receptor RXR-gamma; assay: Inhibition of [3H]targretin binding to Retinoid X receptor RXR gamma; method in brief: as §2
[10] = target: T4, Retinoic acid receptor RXR-beta; assay: Transcriptional activation of Retinoid X receptor RXR beta; method in brief: as §4
[11] = target: T5, Retinoic acid receptor RXR-alpha; assay: Transcriptional ativation of Retinoid X receptor RXR alpha
[12] = target: T3, Retinoic acid receptor alpha; assay: Transcriptional activation of Retinoic acid receptor RAR alpha; method in brief: as §3

Row | SMILES | Ki [1] | Ki [2] | Ki [3] | Ki [4] | EC50 [5] | EC50 [6] | Ki [7] | EC50 [8] | Ki [9] | EC50 [10] | EC50 [11] | EC50 [12]
1 | CCCOc1cc2c(cc1\C(C)=C/C=C/C(C)=C/C(=O)O)C(C)(C)CCC2(C)C | 6090 nM | 2590 nM | 1790 nM | 9 nM | 192 nM |  |  |  |  |  |  | 
2 | CCOc1cc2c(cc1\C(C)=C/C=C/C(C)=C/C(=O)O)C(C)(C)CCC2(C)C | 4210 nM | 3120 nM | 2580 nM | 12 nM | 121 nM | 31 nM | 4 nM | 7 nM | 17 nM | 9 nM | 8 nM | 
3 | COc1cc2c(cc1\C(C)=C/C=C/C(C)=C/C(=O)O)C(C)(C)CCC2(C)C | 437 nM | 400 nM | 306 nM | 2 nM | 17 nM | 8 nM | 2 nM | 9 nM | 4 nM | 8 nM | 5 nM | 40 nM
